From ChEMBL document CHEMBL1148374 (J Med Chem, 2004) come the findings set out here.

Each structure is given as a SMILES string. Where a SMILES comes first, the peptide text is derived from it. [ ]: non-standard residue; d: D form. The star is where a group is joined. Tyr(Nα,Nα-allyl2) = C=CCN(CC=C)[C@@H](Cc1ccc(O)cc1)C(=O)*; Aib = CC(C)(N)C(=O)O

In general, IC50 refers to the concentration at which inhibition is half-maximal. A low value points to greater potency in that assay. In general, Ki refers to a measure of affinity in units of concentration, obtained from inhibition or displacement. Lower therefore signals tighter binding.

The target in assay [1] is Mu-type opioid receptor (Homo sapiens) (UniProt P35372). Description: Ability to inhibit agonist-stimulated (DAMGO) [35S]GTP-gamma-S, binding, using cloned human Opioid receptor mu 1expressed in CHO cells. The class given is functional, cell-based. The essentials: (§1)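 Agonist dose-response curves in [35S]GTPγS binding were run with and without one fixed concentration of test compound, with 10 μM GDP final. Ke = [L]/((A'/A)−1), where A' and A are agonist EC50 with and without antagonist. Mean ± SE from at least three independent experiments.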
Sequence of Mu-type opioid receptor (Homo sapiens) (P35372 whole entry): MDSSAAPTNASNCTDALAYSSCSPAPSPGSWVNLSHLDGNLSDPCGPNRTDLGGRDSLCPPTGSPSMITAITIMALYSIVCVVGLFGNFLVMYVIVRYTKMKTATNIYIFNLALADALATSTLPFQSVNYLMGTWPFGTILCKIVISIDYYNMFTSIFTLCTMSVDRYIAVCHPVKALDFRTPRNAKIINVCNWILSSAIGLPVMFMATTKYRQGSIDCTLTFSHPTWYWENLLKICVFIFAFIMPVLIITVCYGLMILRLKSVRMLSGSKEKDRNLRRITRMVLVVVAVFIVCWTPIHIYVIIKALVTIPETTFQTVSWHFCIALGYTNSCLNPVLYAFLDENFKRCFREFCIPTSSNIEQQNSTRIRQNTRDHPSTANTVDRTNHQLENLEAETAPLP
A general note: GTPγS is a poorly hydrolysed GTP analogue; its binding reports G protein activation.

Assay [2] deals with T1, Delta-type opioid receptor (Homo sapiens, UniProt P41143). Description: Inverse agonist potency at cloned human opioid receptor delta 1. The assay is classed as functional.
T1 sequence (P41143 whole entry): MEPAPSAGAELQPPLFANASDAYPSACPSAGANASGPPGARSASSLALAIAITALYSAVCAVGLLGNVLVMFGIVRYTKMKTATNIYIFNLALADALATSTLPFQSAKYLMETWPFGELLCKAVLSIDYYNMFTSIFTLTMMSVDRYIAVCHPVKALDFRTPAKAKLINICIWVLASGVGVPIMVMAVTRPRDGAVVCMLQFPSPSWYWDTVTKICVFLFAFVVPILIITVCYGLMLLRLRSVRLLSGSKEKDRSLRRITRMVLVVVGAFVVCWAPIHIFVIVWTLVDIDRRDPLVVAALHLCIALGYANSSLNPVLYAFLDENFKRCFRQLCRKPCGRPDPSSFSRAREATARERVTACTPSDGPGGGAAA
Assay [3] concerns the target T1, Delta-type opioid receptor. Description: Efficacy at cloned human opioid receptor delta 1, expressed as percent of basal binding.
Assay [4] has as its target Kappa-type opioid receptor (Homo sapiens) (UniProt P41145). Description: Ability to inhibit agonist-stimulated (U69,593) [35S]GTP-gamma-S, binding, using cloned human Opioid receptor kappa 1 expressed in CHO cells. The class given is functional, cell-based. The essentials: as §1
The target in assay [5] is Opioid receptors; mu & delta (Homo sapiens) (UniProt P41143+P35372). Description: Selectivity ratio of agonist stimulated [35S]GTP-gamma-S, binding in cloned human mu-opioid receptor versus delta-opioid receptor. The assay is classed as functional.
Sequence of Opioid receptors; mu & delta (Homo sapiens) (P35372 whole entry, looked up): as the sequence (P35372 whole entry) above
Sequence of Opioid receptors; mu & delta (Homo sapiens) (P41143 whole entry, looked up): as the sequence (P41143 whole entry) above
For assay [6], the target named is T1, Delta-type opioid receptor. Description: [3H]-Cl-DPDPE competition binding assay using human cloned opioid receptor delta 1.
Assay [7] concerns the target Opioid receptors; delta & kappa (Homo sapiens) (UniProt P41145+P41143). Description: Selectivity ratio of agonist stimulated [35S]GTP-gamma-S, binding in cloned human kappa-opioid receptor versus delta-opioid receptor. The class given is functional.
Assay [8] addresses T1, Delta-type opioid receptor. The assay can be described thus: Ability to inhibit agonist-stimulated (DPDPE) [35S]GTP-gamma-S, binding, using cloned human opioid receptor delta 1 expressed in CHO cells. The class given is functional, cell-based. The essentials:
as §1

In assay [9] the target is T1, Delta-type opioid receptor. The assay can be described thus: Inverse agonist potency at cloned human delta-opioid receptor. The assay is classed as functional.
Assay [10] addresses T1, Delta-type opioid receptor. Description: Binding affinity towards opioid receptor delta 1 expressed in CHO cells was determined by using [3H]DPDPE as radioligand. The class given is cell-based.

Sequence of Opioid receptors; delta & kappa (Homo sapiens) (P41143 whole entry, looked up): as the sequence (P41143 whole entry) above
Sequence of Opioid receptors; delta & kappa (Homo sapiens) (P41145 whole entry, looked up): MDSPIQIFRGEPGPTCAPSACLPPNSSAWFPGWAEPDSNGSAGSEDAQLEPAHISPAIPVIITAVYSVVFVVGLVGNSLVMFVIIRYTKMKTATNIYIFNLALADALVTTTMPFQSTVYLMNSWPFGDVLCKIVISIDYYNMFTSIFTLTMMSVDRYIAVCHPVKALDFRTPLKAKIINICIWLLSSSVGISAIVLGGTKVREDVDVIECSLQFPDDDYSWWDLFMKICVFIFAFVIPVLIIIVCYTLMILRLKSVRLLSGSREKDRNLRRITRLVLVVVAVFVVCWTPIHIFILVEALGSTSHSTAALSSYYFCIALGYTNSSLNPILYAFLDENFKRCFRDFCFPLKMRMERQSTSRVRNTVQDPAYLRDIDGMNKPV
Sequence of Kappa-type opioid receptor (Homo sapiens) (P41145 whole entry): as the sequence (P41145 whole entry, looked up) above

In the case of `CC1CN(CCCc2ccccc2)C2C[C@H](NC(=O)C3(c4ccccc4)CCCC3)CC1(c1cccc(O)c1)C2` (stereo partly drawn), the Ke came out at 40.3 nM in assay [1], 5.51 nM in assay [4] and 4.24 nM in assay [8]. Further, the IC50 in assay [2] was found to be 15.2 nM. For the same molecule, the Basal binding in assay [3] is 78%. In addition, the Selectivity ratio in assay [5] was 9.5; in [7] it was 1.3. The same molecule gave an inhibition constant Ki in [6] of 9.3 nM.
`Cc1ccccc1/C=C/CN1CC[C@@](C)(c2cccc(O)c2)[C@@H](C)C1` gave an IC50 in [2] of 2.8 nM. In assay [3], the Basal binding was 76%.
Regarding `Oc1ccc2c3c1O[C@H]1c4[nH]c5ccccc5c4C[C@@]4(O)[C@@H](C2)N(CC2CC2)CC[C@]314`, the Ke amounted to 33 nM in assay [1], 16.1 nM in [4] and 0.21 nM in [8].
For `CC1CN(CCCc2ccccc2)C2CC(NC(=O)C3(c4ccccc4)CCCC3)CC1(c1cccc(O)c1)C2` (racemic), the IC50 in [9] turned out to be 2.4 nM. The results for the Ke in [1], in [4] and in [8] were 12.2 nM, 3.52 nM and 0.55 nM, respectively. In addition, the Selectivity ratio in assay [5] was 22; in assay [7], 6.4. The molecule further came in with a Ki in assay [6] of 2.1 nM.
Take `CC1CN(CCCc2ccccc2)C2C[C@@H](NC(=O)C3(c4ccccc4)CCCC3)CC1(c1cccc(O)c1)C2` (single isomer, unassigned; (+)): the IC50 in [9] is 1.8 nM. Moreover, the Ke in [1] came to 8.7 nM; in assay [4], 17.9 nM; in assay [8] it was 0.15 nM. Moreover, the values for the Selectivity ratio in assay [5] and in assay [7] were 58 and 119, respectively. The molecule further came in with a Ki in assay [6] of 0.96 nM.
Regarding `C=CCN(CC=C)[C@@H](Cc1ccc(O)cc1)C(=O)NC(C)(C)C(=O)NC(C)(C)C(=O)N[C@@H](Cc1ccccc1)C(=O)N[C@@H](CC(C)C)C(=O)O` ({Tyr(Nα,Nα-allyl2)}-[Aib][Aib]FL-OH), the Ki in [10] came out at 19.1 nM. For the same molecule, the Ke in [1] amounted to 42 nM; in [4], 339 nM; in assay [8] it was 7.85 nM. In addition, the Selectivity ratio was determined as 5.4 in [5] and 43 in assay [7].
